Measured values of several laboratories.
Protocols differ between the studies behind these lines.
Target: Vascular endothelial growth factor receptor 1 (FLT1, Homo sapiens, UniProt P17948)

Structure (SMILES) | test | setting | remaining binding
N[C@@H]1CCN(c2nccc(-c3cnn4ncccc34)n2)C1 | binding | 1 µM | 100%
CCN(CC)CCCCNc1ncc2cc(-c3cc(OC)cc(OC)c3)c(NC(=O)NC(C)(C)C)nc2n1 | cell-free assay, competition with immobilised ligand | 1 µM | 8%
O=C(Nc1c[nH]nc1C(=O)NC1CCNCC1)c1cc(F)cc(F)c1 | binding, competition with immobilised ligand | 1 µM | 63%
O=C(NCc1ncc(C(F)(F)F)cc1Cl)c1ccc2c(c1)C1(CCS(=O)(=O)CC1)[C@@H](C1CC1)N2S(=O)(=O)c1ccc(F)cc1 | cell-free assay, competition with immobilised ligand | 1 µM | 82%
COc1ccnn2ncc(-c3ccnc(N(C)C)n3)c12 | binding | 1 µM | 100%
Cc1cnc(Nc2ccc(C(=O)N3CCC(N4CCCC4)CC3)cc2)nc1-c1cc2ccccc2s1 | binding, competition with immobilised ligand | 1 µM | 4.4%
c1cnn2ncc(-c3ccnc(N4CCC45COC5)n3)c2c1 | binding | 1 µM | 87%
CCC(=O)N[C@H]1CC[C@@H](C(=O)N(C)c2ccc(-c3nc4ccccc4o3)cc2)C1 | cell-free assay, competition with immobilised ligand | 1 µM | 98%
C=CC(=O)N1CCC(C(=O)NCC(=O)N2CCN(c3nc(-c4cnc(N)nc4C(F)F)nc(N4CCOCC4)n3)CC2)CC1 | binding, competition with immobilised ligand | 1 µM | 99%
CNC(=O)[C@@H]1CC[C@@H](n2c(-c3ccc4cnccc4c3)nc3ccc(C(=O)NCc4cccc(C(N)=O)c4)cc32)C1 | binding, competition with immobilised ligand | 1 µM | 100%
C[C@@H](c1ccc(-n2cnc3c(N)ncnc32)cc1)N1CCc2nn(C)c(Cc3ccccc3)c2C1=O | binding, competition with immobilised ligand | 0.1 µM | 81%
O=C(c1ccc(Nc2nccc(-c3cc4ccccc4s3)n2)cc1)N1CCC(N2CCCC2)CC1 | binding, competition with immobilised ligand | 1 µM | 46%
CN(CCCC(F)(F)F)c1nccc(-c2cnn3ncccc23)n1 | binding | 1 µM | 100%
CN([C@@H]1CCc2c(CC(=O)O)c3cc(S(C)(=O)=O)ccc3n2C1)S(=O)(=O)c1ccc(F)cc1 | cell-free assay, competition with immobilised ligand | 1 µM | 88%
O=C(NCCCN1CCOCC1)c1ccc(Nc2nccc(-c3cc4ccccc4s3)n2)cc1 | binding, competition with immobilised ligand | 1 µM | 70%
CCN1CCN(Cc2ccc(C(=O)Nc3ccc(C)c(Oc4ccc5c(c4)CC(=O)N5)c3)cc2C(F)(F)F)CC1 | binding, competition with immobilised ligand | 1 µM | 63%
Cc1cc(NC(=O)c2cccc(S(F)(F)(F)(F)F)c2)cc(-n2ccn3nc(-c4cccnc4)cc23)c1 | cell-free assay, competition with immobilised ligand | 1 µM | 100%
C[C@H]1CCN(c2nccc(-c3cnn4ncccc34)n2)C1 | binding | 1 µM | 100%
Cc1nc(N2CC[C@@H](O)C2)ncc1-c1cc(C(F)(F)F)cc2[nH]ncc12 | cell-free assay, competition with immobilised ligand | 1 µM | 100%
CN(c1nccc(-c2cnn3ncccc23)n1)C1CC1 | binding | 1 µM | 100%
O=C1CCc2cc(Nc3cc(OC4CCOCC4)c([N+](=O)[O-])cc3Cl)ccc2N1 | cell-free assay, competition with immobilised ligand | 1 µM | 100%
COc1cnc(Nc2cccc(S(N)(=O)=O)c2)nc1N1CCN(c2ccccc2)C(=O)C1 | binding, competition with immobilised ligand | 1 µM | 98%
